Sampled rows, rich in hits. Any-hit rate of the full collection: about 2.2%.
Cneo AK release = causes C. neoformans cell lysis; AID 651654; adenylate kinase release luminescence, 4 h; normalised: neutral wells 0, clomiphene wells 100; hit rate 0.2% among 360,000; lysis activity, % at 15 µM;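 active = mean lysis activity across replicates of at least 80%, whatever share of replicates individually reach that level; inactive = mean lysis activity below 80%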
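Schedule: static 4 h at 37 °C with compound, 1 h detection; system: C. neoformans cells; benchmarks: Clomiphene as positive control; buffer or medium: fresh YPD medium; measure: luminescence rise reflecting yeast cell lysis; measured by: luminescent adenylate kinase detection reagent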
rRNA inh HTS = inhibits bacterial ribosomal RNA function over humanized ribosomes; E. coli WT GFP vs humanized-ribosome RFP mutants, fluorescence, 24 h; hits give low values; DMSO median 0, no signal -100; GFP signal change (wild-type ribosome), % (test concentration not listed); hit rate 1.6% among 350,000;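 active = significant combined selectivity score with lowered wild-type GFP, culture density cut under 30%, mutant RFP and density less affected; inactive = any of these conditions unmet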
PglD DTNB = inhibitors of Campylobacter jejuni PglD acetyltransferase | hit rate 0.098% among 360,000 | inhibition, % at 12.5 µM | purified PglD enzyme, DTNB colorimetric CoA detection | AID 602405; in the data active = inhibition above about 16%, passing the limit was not always enough
CR mimetic SO = yeast age-related superoxide inhibition as caloric restriction mimetic; S. cerevisiae aged cells, superoxide DHE fluorescence; hits give low values; superoxide response (% of plate mean), % at 10 µM; hit rate 0.18% among 330,000; AID 2690;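 active = superoxide response under a set limit, about three screen SD below normal, cut at about 65% in these data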;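 also: yeast aged for seven days with compound at 30 °C before DHE staining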
Mot1-301 SUMO = inhibitors of SUMOylation pathway: yeast Mot1-301 growth rescue. S. cerevisiae Mot1-301 growth rescue, ATP luminescence, 38.5C; percent above DMSO median, 100 means doubled. growth rescue, % at 18.8 µM. hit rate 1% among 320,000. AID 2716;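 active = every valid replicate shows activation above 250% relative to neutral control wells; inactive = the rest, any valid replicate at or below 250%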
Large screens that a line does not name were inactive; ! = not active in a repeat.

C/C=C(/C)C(=O)O[C@@H]1c2cc(OC)c(OC)c(OC)c2-c2c(cc3c(c2OC)OCO3)C[C@H](C)[C@]1(C)O	none
CC1CCCN(Cc2c(C(=O)N3CCc4ccccc4C3)nc3ccc(Cl)cn23)C1 (stereo not given)	rRNA inh HTS -25 (no result: PglD DTNB)
O=C(NNC(=O)c1cc(Br)c(Br)s1)c1csc(N2CCOCC2)n1	Mot1-301 SUMO 346.6 (no result: Cneo AK release, PglD DTNB)
CCCc1n[nH]c2c1C(=O)CC(C)(C)C2	none (no result: rRNA inh HTS)
CNC(=O)C[C@@H]1CC[C@@H]2[C@@H](COc3ccc(NC(=O)C4CCCCC4)cc3C(=O)N2C)O1	none (no result: CR mimetic SO, Mot1-301 SUMO)
C[C@H]1CN([C@@H](C)CO)S(=O)(=O)c2ccc(Br)cc2O[C@@H]1CN(C)C(=O)CCN1CCCCC1	Cneo AK release 80! (no result: CR mimetic SO, Mot1-301 SUMO)
COc1ccc(CCNS(=O)(=O)c2ccc3c(c2)NC(=O)C(C)S3)cc1OC (stereo not given)	none
CCCCc1ccc(-c2nc(N)n[nH]2)cc1	Mot1-301 SUMO 840 (no result: rRNA inh HTS)
Cn1c(C(=O)O)c(CC(=O)N2CCC(Cc3ccccc3)CC2)c2ccccc21	rRNA inh HTS -26.1, Mot1-301 SUMO 892.7
CC(C)n1nnnc1C1c2ccccc2C(=O)N1CCc1ccccc1F (stereo not given)	none (no result: Cneo AK release, PglD DTNB, CR mimetic SO, Mot1-301 SUMO)
COc1ccc(-c2cc(C(=O)N(C)Cc3cccc(OC)c3OC)c3ccccc3n2)cc1OC	rRNA inh HTS -28
C[C@@H]1CN([C@H](C)CO)C(=O)c2cc(/C=C/c3ccccc3)cnc2O[C@H]1CN(C)C(=O)C1CC1	none (no result: Cneo AK release, PglD DTNB, CR mimetic SO, Mot1-301 SUMO)
CC(C)CC(NC(=O)C1CCC(C)CC1)C(=O)NCCN1CCOCC1 (stereo not given)	none
CC(CCc1ccccc1)NC(=O)CN(C)Cc1ccccc1F (stereo not given)	rRNA inh HTS -29.2
O=C(CC1C(=O)NCCN1C(=O)Nc1ccccc1)Nc1cc(Cl)ccc1Cl (stereo not given)	rRNA inh HTS -25
CC=Cc1ccc2n(c1=O)C[C@H]1[C@H](CO)[C@@H](C(=O)N3CCc4ccccc4C3)N(C(=O)C3CC3)[C@@H]21 (mixture of isomers)	Cneo AK release 90.1 (no result: CR mimetic SO, Mot1-301 SUMO)
CCCCCC1C/C(=N\O)C=C(C)C1C(=O)OC (stereo not given)	Mot1-301 SUMO 309
CN(C)c1cc[n+](/C(C(=S)Nc2ccc(SC(F)F)cc2)=C(/[O-])c2ccccc2)cc1	rRNA inh HTS -18.9
COc1cc(CNc2ncc(-c3ccc(Br)cc3)n2C)cc(OC)c1OC	rRNA inh HTS -19
OCCNCC(O)Cn1ccc2ccccc21 (stereo not given)	none (no result: rRNA inh HTS)
C[C@@H]1CN([C@@H](C)CO)C(=O)c2cc(NC(=O)Nc3cccc4ccccc34)ccc2O[C@@H](C)CCCCO[C@H]1CN(C)C(=O)Nc1cccc2ccccc12	none (no result: CR mimetic SO, Mot1-301 SUMO)
O=C(O)/C=C/c1ccc(S(=O)(=O)Nc2ccc(OCc3ccccc3)cc2)cc1	rRNA inh HTS -24
O=C(C[C@@H]1CC[C@H]2[C@@H](COC[C@@H](O)CN2C(=O)Nc2ccc(Cl)cc2)O1)N1CCCCC1	none (no result: CR mimetic SO, Mot1-301 SUMO)
CCOC(=O)c1ccc(Oc2c(C)oc3c(CN4CCN(C)CC4)c(O)ccc3c2=O)cc1	Mot1-301 SUMO 356.7 (no result: rRNA inh HTS)
CO[C@@H]1CN(C)C(=O)c2cc(NC(C)=O)ccc2OC[C@H](C)N(C(=O)C2CCCCC2)C[C@H]1C	none (no result: Cneo AK release, PglD DTNB, CR mimetic SO, Mot1-301 SUMO)
CO[C@H]1CN(C)C(=O)c2ccc(NS(C)(=O)=O)cc2OC[C@@H](C)N(CCC(F)(F)F)C[C@H]1C	none (no result: CR mimetic SO, Mot1-301 SUMO)
CNC(=O)C[C@@H]1CC[C@@H]2[C@H](COC[C@@H](O)CN2C(=O)Nc2ccc3c(c2)OCO3)O1	Cneo AK release 113 (no result: CR mimetic SO, Mot1-301 SUMO)
COc1cc(/C=C(\C#N)c2nc3ccccc3[nH]2)cc(Br)c1OCc1ccccc1	Mot1-301 SUMO 487
O=C(Nc1ccccc1)Nc1ccc2c(c1)[C@@H]1C[C@H](CC(=O)N3CCCCC3)O[C@@H](CO)[C@@H]1O2	none (no result: CR mimetic SO, Mot1-301 SUMO)
Cc1ccc(S(=O)(=O)N2CCOCC2)cc1C(=O)N1CCOCC1	none (no result: rRNA inh HTS)
Cc1nc(Sc2ccccc2)c(C#N)c(C)c1[N+](=O)[O-]	rRNA inh HTS -35
COc1ccc(CNc2ncc(-c3ccccc3)n2C)cc1	none
Cc1noc(C)c1S(=O)(=O)Nc1ccc2c(c1)CC(=O)N([C@H](C)CO)C[C@@H](C)[C@H](CN(C)Cc1ccc(Cl)c(Cl)c1)O2	none (no result: CR mimetic SO, Mot1-301 SUMO)
Cc1cc(C)cc(NC(=O)c2cc(C)n(Cc3cccs3)c2C)c1	none
O=[N+]([O-])c1ccc(Oc2ncccn2)cc1	none
CCc1c(C)nc2c(-c3ccccc3OC)c(C)[nH]n2c1=O	none
CC(C)n1nnnc1C1c2ccccc2C(=O)N1CCc1c[nH]c2ccccc12 (stereo not given)	rRNA inh HTS -30 (no result: Cneo AK release, PglD DTNB, CR mimetic SO, Mot1-301 SUMO)
CCOC(=O)c1nc(C)sc1-c1ccnn1S(=O)(=O)c1ccc(Cl)cc1Cl	rRNA inh HTS -29 (no result: Cneo AK release, PglD DTNB)
O=C(COc1ccccc1)Nc1nnc(-c2ccco2)o1	none
O=C(CCCNC(=O)c1ccc(Cl)cc1)Nc1nccs1	Cneo AK release 87
COc1cc(OC)c2c(c1)OC(=O)CC2c1ccc(C)cc1 (stereo not given)	none (no result: Mot1-301 SUMO)
CO[C@@H]1CN(C)C(=O)c2cccc(C#N)c2OCC[C@@H]2CC[C@@H](OC)[C@@H](CN(C)C(=O)[C@H]1C)O2	none (no result: CR mimetic SO, Mot1-301 SUMO)
C[C@@H]1CN([C@@H](C)CO)C(=O)c2cccc(NC(=O)C3CC3)c2O[C@H]1CN(C)S(=O)(=O)c1cn(C)cn1	none (no result: CR mimetic SO, Mot1-301 SUMO)
CCOC(=O)c1c2ccc(OCC(=O)NN)cc2n2ccccc12	rRNA inh HTS -24 (no result: Cneo AK release, PglD DTNB)
CC(=C/c1ccccc1)/C=N/N1CCN(Cc2ccc(C)cc2)CC1	rRNA inh HTS -25.1
O=C1c2ccccc2C(c2nnnn2Cc2ccccc2)N1CCc1ccc(O)cc1 (stereo not given)	rRNA inh HTS -28 (no result: Cneo AK release, PglD DTNB, CR mimetic SO, Mot1-301 SUMO)
O=C(c1ccc(Br)cc1)c1cn[nH]c1-c1ccccc1O	none (no result: Cneo AK release, PglD DTNB)
O=C1NC2(CCCCCC2)C(=O)N1Cc1ccccc1	none
O=C(C1CCCCC1)N1CC(=O)N2[C@H](CO)[C@H](c3ccc(C#CCc4ccccc4)cc3)[C@@H]2C1	none (no result: Cneo AK release, PglD DTNB, CR mimetic SO, Mot1-301 SUMO)
COc1ccc2c3c(n(C)c2c1)[C@H](CO)N(CC1CC1)CC31CN(C(=O)c2ccc(F)cc2)C1	none (no result: Cneo AK release, PglD DTNB, CR mimetic SO, Mot1-301 SUMO)
COc1cc2c(cc1OC)CN(C(=O)c1cc(Cl)nc(Cl)c1)CC2	none
O=S(=O)(NCCNS(=O)(=O)c1ccc(F)cc1)c1ccc(F)cc1	none (no result: rRNA inh HTS)
CCC(CO)Oc1cc(NCc2cccc(Cl)c2)c2ncn(C(C)C)c2c1 (stereo not given)	rRNA inh HTS -22
CCn1c(SCC(=O)NCC(=O)Nc2ccc(F)cc2)nnc1-c1cccs1	none (no result: rRNA inh HTS)
CCN(Cc1ccccc1)S(=O)(=O)c1ccc2c(c1)NC(=O)CS2	rRNA inh HTS -35.4
COc1ccc(-c2cnc3c(c2)C(=O)N([C@@H](C)CO)C[C@@H](C)[C@@H](CN(C)C(=O)C2CCCCC2)O3)cc1	none (no result: CR mimetic SO, Mot1-301 SUMO)
Cc1nc2c(=O)oc3ccccc3c2n1-c1ccccc1	none (no result: rRNA inh HTS)
O=C(N[C@@H]1C=C[C@H](CC(=O)N2CCN(c3ccccc3)CC2)O[C@@H]1CO)c1ccncc1	none (no result: CR mimetic SO, Mot1-301 SUMO)
